Measurements collected from several papers.
Each line is one published result; the experiments were not run side by side.
DRD3: D(3) dopamine receptor (DRD3, Homo sapiens, UniProt P35462)
USP51: Ubiquitin carboxyl-terminal hydrolase 51 (USP51, Homo sapiens, UniProt Q70EK9)
CA12: Carbonic anhydrase 12 (CA12, Homo sapiens, UniProt O43570)
SLC6A3: Sodium-dependent dopamine transporter (SLC6A3, Homo sapiens, UniProt Q01959)

The inhibition of CC(O)c1ccc(-c2ccc(CNCCc3ccc(S(N)(=O)=O)cc3)o2)cc1 (stereo not shown) is reported as -9.5% (DRD3; enzyme activity, inhibitor; 10 µM).
For CC1(C)[C@@H](O)CC[C@]2(C)[C@H]3C(=O)C=C4[C@@H]5C[C@@](C)(C(=O)O)CC[C@]5(C)CC[C@@]4(C)[C@]3(C)CC[C@@H]12, the inhibition was 3% (USP51; enzyme activity, inhibitor; 5 µM).
CCn1c2ccccc2c2cc(CNCCCN3CCOCC3)ccc21 gave an inhibition of 13.5% (DRD3; enzyme activity, inhibitor; 10 µM).
The inhibition of CNC(=O)c1cc(Oc2ccc(NC(=O)Nc3ccc(Cl)c(C(F)(F)F)c3)cc2)ccn1 is reported as 95% (Tyrosine-protein kinase Lyn (Lyn, Mus musculus, UniProt P25911); enzyme activity, inhibitor; 10 µM).
CCOC(=O)C1CSc2[nH]c(=O)sc2C1c1cn(-c2ccccc2)nc1-c1ccc(Br)cc1 (stereo not shown) has an inhibition of 55.8% (CA12; enzyme activity, inhibitor, absorbance; 1 µM).
For C/C=C1\[C@H]2C=C(C)C[C@]1(N)c1ccc(=O)[nH]c1C2, the inhibition was 47% (USP51; enzyme activity, inhibitor; 5 µM).
CC(=O)O[C@H]1[C@H](O[C@@H]2[C@@H](O)[C@@H](O)[C@H](Oc3c(-c4ccc(O)cc4)oc4cc(O)cc(O)c4c3=O)O[C@H]2C)O[C@H](CO)[C@@H](O)[C@@H]1O has an inhibition of 58% (Aromatase (CYP19A1, Homo sapiens, UniProt P11511); enzyme activity, inhibitor; 20 µg/mL).
CC(=O)Nc1ccc(N2CC(O)=C(c3nc4ccccc4[nH]3)C2=N)cc1 gave an inhibition of -23.2% (DRD3; enzyme activity, inhibitor; 10 µM).
For COc1ccc(C(C)=O)c(O)c1, the inhibition was 18% (USP51; enzyme activity, inhibitor; 5 µM).
The inhibition of Clc1ccc(C(c2ccccc2)c2nnnn2CCCCN2CCC(CCCc3ccccc3)CC2)cc1 (stereo not shown) is reported as 69% (SLC6A3; transporter uptake, inhibitor; HEK293; 1 µM).
The inhibition of O=C(c1ccc(Cl)cc1)N(Cc1ccccc1)C1CCCCC1 is reported as 27.3% (Urotensin-2 receptor (UTS2R, Homo sapiens, UniProt Q9UKP6); cell-free assay; 10 µM).
Fc1ccc(C(c2ccc(F)cc2)c2nnnn2CCCCN2CCN(Cc3ccccc3)CC2)cc1 gave an inhibition of 95.7% (SLC6A3; transporter uptake, inhibitor; HEK293; 1 µM).
O=C[C@H](O)[C@@H](O)[C@H](O)CO (racemic) gave an inhibition of 35% (USP51; enzyme activity, inhibitor; 5 µM).
The inhibition of N#CC1CSc2[nH]c(=O)sc2C1c1cn(-c2ccccc2)nc1-c1ccc(Br)cc1 (stereo not shown) is reported as 28.1% (CA12; enzyme activity, inhibitor, absorbance; 10 nM).
Clc1ccc(C(c2ccccc2)c2nnnn2CCCN2CCC(CCc3ccccc3)CC2)cc1 (stereo not shown) gave an inhibition of 78.4% (SLC6A3; transporter uptake, inhibitor; HEK293; 1 µM).
CCOC(=O)C1CSc2[nH]c(=O)sc2C1c1cn(-c2ccccc2)nc1-c1ccc(C)cc1 (stereo not shown) has an inhibition of 52.9% (CA12; enzyme activity, inhibitor, absorbance; 1 µM).
For CC(=O)c1ccc(O)c(C(=O)O)c1, the inhibition was 29% (USP51; enzyme activity, inhibitor; 5 µM).
CCOC(=O)C1CSc2[nH]c(=O)sc2C1c1cn(-c2ccccc2)nc1-c1ccc(OC)cc1 (stereo not shown) gave an inhibition of 78% (CA12; enzyme activity, inhibitor, absorbance; 10 µM).
With COc1ccc(CCN2C(=O)CC(N3CCN(c4ccc(Cl)cc4)CC3)C2=O)cc1OC (stereo not shown) the inhibition was -14.6% (DRD3; enzyme activity, inhibitor; 10 µM).
c1ccc(CCC2CCN(CCCCn3nnnc3C(c3ccccc3)c3ccccc3)CC2)cc1 gave an inhibition of 80.3% (SLC6A3; transporter uptake, inhibitor; HEK293; 1 µM).
For Nc1ncnc2c1ncn2[C@@H]1O[C@H](CO)C[C@H]1O, the inhibition was 24% (USP51; enzyme activity, inhibitor; 5 µM).
COc1ccc(S(N)(=O)=O)cc1C(=O)NCCCN1CCN(c2ccccc2OC)CC1 gave an inhibition of 21.6% (DRD3; enzyme activity, inhibitor; 10 µM).
